From ChEMBL document CHEMBL1765008, “Fused heterocyclic amido compounds as anti-hepatitis C virus agents” (Bioorg Med Chem, 2011) come the findings set out here.

Structures are written as SMILES.

One test relates to Hepatitis C virus. As to the kind of experiment: Antiviral activity against Hepatitis C virus assessed as inhibition of viral replication after 24 hrs by cell based luciferase reporter gene assay. It is filed as functional, organism-based. The conditions noted are these: Hepacivirus hominis, 72 h, in the assay text read “after 3 days” for “after 24 hrs”. The method, boiled down: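 Subgenomic HCV RNA replicon cells carrying luciferase (LucNeo#2), maintained in DMEM with 10% FBS, antibiotics and 1 mg/ml geneticin. Seeded at 50,000 cells/ml without geneticin and incubated 24 h. Medium then replaced with medium containing serial compound dilutions for 3 days. Cells washed with PBS and lysed for 10 min; luciferase activity in the lysate read by luminometer.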
For the compound `CCCCn1c(=O)c2ccccc2c2cc(C(O)(C(F)(F)F)C(F)(F)F)ccc21`, the EC50 is 3.2 µM.
Consider `CCCCn1c(=O)c2cc(OC)ccc2c2c(OC)c(C(O)(C(F)(F)F)C(F)(F)F)cc(OC)c21`, for which the EC50 is 6.1 µM.
Still for that read-out and setting: with `CCCCn1c(=O)c2cc(OC)ccc2c2cc(C(O)(C(F)(F)F)C(F)(F)F)c3c(c21)OCO3` the figure was 0.05 µM.
On the same count and under the same terms, with `CCCCn1c(=O)c2ccccc2c2c(OC)c(C(O)(C(F)(F)F)C(F)(F)F)ccc21` the figure was 7.2 µM; with `CCCCn1c(=O)c2c(OC)cccc2c2cc(C(O)(C(F)(F)F)C(F)(F)F)ccc21`, 9.96 µM; with `CCCCn1c(=O)c2ccccc2c2cc(C(O)(C(F)(F)F)C(F)(F)F)c(OC)cc21`, 3.4 µM.
In the case of `CCCCn1c(=O)c2ccccc2c2cc(C(O)(C(F)(F)F)C(F)(F)F)c(F)cc21`, the EC50 was found to be 5.3 µM.
Still for that read-out and setting: the figure for `CCCCn1c(=O)c2ccccc2c2cc(C(O)(C(F)(F)F)C(F)(F)F)cc(F)c21` is 2.4 µM.
Same read-out and setting: with `CCCCn1c(=O)c2ccccc2c2cc(C(O)(C(F)(F)F)C(F)(F)F)c(C)cc21` the figure was 5.6 µM.
Still for that read-out and setting: the figure for `CCCCn1c(=O)c2ccccc2c2cc(C(O)(C(F)(F)F)C(F)(F)F)cc(C)c21` is 2.1 µM; for `CCCCn1c(=O)c2ccccc2c2cc(C(O)(C(F)(F)F)C(F)(F)F)cc(OC)c21` it is 1.1 µM; for `CCCCn1c(=O)c2cc(OC)ccc2c2cc(C(O)(C(F)(F)F)C(F)(F)F)ccc21` it is 0.98 µM.
Take `CCCCn1c(=O)c2ccc(OC)cc2c2cc(C(O)(C(F)(F)F)C(F)(F)F)ccc21`: the EC50 came to 16.6 µM.
On the same count and under the same terms, the figure for `CCCCn1c(=O)c2cccc(OC)c2c2cc(C(O)(C(F)(F)F)C(F)(F)F)ccc21` is 5 µM; for `CCCCn1c(=O)c2ccccc2c2c(OC)c(C(O)(C(F)(F)F)C(F)(F)F)cc(OC)c21` it is 5.7 µM; for `CCCCn1c(=O)c2ccccc2c2cc(C(O)(C(F)(F)F)C(F)(F)F)c(OC)c(OC)c21` it is 2.6 µM.
Take `CCCCn1c(=O)c2cc(OC)ccc2c2cc(C(O)(C(F)(F)F)C(F)(F)F)c(OC)cc21`: the EC50 worked out at 0.18 µM.
On the same count and under the same terms, the figure for `CCCCn1c(=O)c2cc(OC)ccc2c2cc(C(O)(C(F)(F)F)C(F)(F)F)cc(OC)c21` is 0.51 µM; for `CCCCn1c(=O)c2cc(OC)ccc2c2cc(C(O)(C(F)(F)F)C(F)(F)F)c(OC)c(OC)c21` it is 1.8 µM; for `CCCCn1c(=O)c2ccccc2c2cc(C(O)(C(F)(F)F)C(F)(F)F)c3c(c21)OCO3` it is 0.29 µM.
Same read-out and setting: the figure for `CCCCn1c(=O)c2cc3c(cc2c2cc(C(O)(C(F)(F)F)C(F)(F)F)ccc21)OCO3` is 2.3 µM.
Same read-out and setting: the figure for `CCCCn1c(=O)c2ccccc2c2c(OC)c(C(O)(C(F)(F)F)C(F)(F)F)c3c(c21)OCO3` is 9.8 µM; for `CCCCn1c(=O)c2cc(OC)ccc2c2c(OC)c(C(O)(C(F)(F)F)C(F)(F)F)c3c(c21)OCO3` it is 12 µM; for `CCCCn1c(=O)c2cc3c(cc2c2cc(C(O)(C(F)(F)F)C(F)(F)F)c4c(c21)OCO4)OCO3` it is 1.73 µM.
For `COCCn1c(=O)c2ccccc2c2cc(C(O)(C(F)(F)F)C(F)(F)F)ccc21`, the EC50 was 5.4 µM.
Same read-out and setting: the figure for `O=c1c2ccccc2c2cc(C(O)(C(F)(F)F)C(F)(F)F)ccc2n1Cc1ccc2ccccc2c1` is 8.8 µM.

In a further test the test system is Bovine viral diarrhea virus 1. As to the kind of experiment: Antiviral activity against Bovine viral diarrhea virus assessed as inhibition of viral replication after 24 hrs by cell based luciferase reporter gene assay. It is filed as functional, organism-based. Particulars: Bovine viral diarrhea virus isolates and strains.
Turning to `Cc1ncc2c3ccccc3n(C)c2c1C`, the EC50 was 0.0035 µM.
